# pEC50: −log10 of the molar value. Calls of active or inactive are those of the source. The rule behind the calls is not given here.
# Experiments:
# [1] = target: T1, Glutamate NMDA receptor; GRIN1/GRIN2A (Homo sapiens, UniProt Q05586+Q12879); assay: Positive allosteric modulation of GluN1/GluN2A NMDAR (unknown origin) expressed in Dox-inducible cells measured every 5 mins by BD calcium indicator dye based-fluorescence analysis in presence of glutamate/glycine; type: cell-based
# Outline: (§1)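 GluN2A-containing NMDAR cell line, harvested, seeded, doxycycline 2 µg/mL overnight with 500 µM ketamine for protection, then washed and loaded with calcium dye for 50 min. Compound added at 2x concentration in 2x EC30 Glu (EC30 set daily from Glu dose-response); saturating Gly throughout; fluorescence recorded over 5 min.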
# Glutamate receptor 2 [2] = target: T2, Glutamate receptor 2 (Homo sapiens, UniProt P42262); assay: Positive allosteric modulation of human GluA2 AMPAR flip isomer expressed in Dox-inducible cells measured every 5 mins by BD calcium indicator dye based-fluorescence analysis in presence of glutamate; type: cell-based
# T2 sequence (P42262 whole entry): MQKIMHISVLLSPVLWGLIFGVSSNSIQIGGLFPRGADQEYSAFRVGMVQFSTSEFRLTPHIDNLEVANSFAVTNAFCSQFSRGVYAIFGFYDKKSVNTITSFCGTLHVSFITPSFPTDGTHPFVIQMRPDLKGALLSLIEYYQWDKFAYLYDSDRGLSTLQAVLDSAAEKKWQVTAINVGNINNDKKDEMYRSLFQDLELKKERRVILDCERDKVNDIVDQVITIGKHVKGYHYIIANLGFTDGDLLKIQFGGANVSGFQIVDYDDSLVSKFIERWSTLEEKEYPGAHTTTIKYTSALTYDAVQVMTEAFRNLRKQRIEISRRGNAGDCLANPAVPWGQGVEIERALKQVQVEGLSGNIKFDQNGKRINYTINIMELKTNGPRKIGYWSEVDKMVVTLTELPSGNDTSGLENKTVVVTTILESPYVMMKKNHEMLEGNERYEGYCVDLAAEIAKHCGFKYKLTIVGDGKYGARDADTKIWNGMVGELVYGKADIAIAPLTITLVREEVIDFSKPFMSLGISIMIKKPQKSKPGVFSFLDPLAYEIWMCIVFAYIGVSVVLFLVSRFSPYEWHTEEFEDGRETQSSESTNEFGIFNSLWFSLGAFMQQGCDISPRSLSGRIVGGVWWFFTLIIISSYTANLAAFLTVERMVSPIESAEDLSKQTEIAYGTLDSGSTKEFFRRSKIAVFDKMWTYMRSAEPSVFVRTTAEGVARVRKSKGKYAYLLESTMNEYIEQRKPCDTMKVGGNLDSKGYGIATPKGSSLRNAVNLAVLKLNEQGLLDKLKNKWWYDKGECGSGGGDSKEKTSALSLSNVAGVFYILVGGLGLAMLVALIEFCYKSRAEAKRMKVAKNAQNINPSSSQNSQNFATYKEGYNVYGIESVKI
# [3] = target: T1, Glutamate NMDA receptor; GRIN1/GRIN2A; assay: Positive allosteric modulation of GluN1/GluN2A NMDAR (unknown origin) expressed in Dox-inducible cells at 125 uM measured every 5 mins by BD calcium indicator dye based-fluorescence analysis in presence of glutamate/glycine; type: cell-based; outline: as §1
# Glutamate receptor 2 [4] = target: T2, Glutamate receptor 2; assay: Positive allosteric modulation of human GluA2 AMPAR flip isomer expressed in Dox-inducible cells at 125 uM measured every 5 mins by BD calcium indicator dye based-fluorescence analysis in presence of glutamate; type: cell-based
# Glutamate receptor 2 [5] = target: T2, Glutamate receptor 2; assay: Positive allosteric modulation of human GluA2 AMPAR flop isomer expressed in Dox-inducible cells measured every 5 mins by BD calcium indicator dye based-fluorescence analysis in presence of glutamate; type: cell-based
# Glutamate receptor 2 [6] = target: T2, Glutamate receptor 2; assay: Positive allosteric modulation of human GluA2 AMPAR flop isomer expressed in Dox-inducible cells at 125 uM measured every 5 mins by BD calcium indicator dye based-fluorescence analysis in presence of glutamate; type: cell-based
# Homo sapiens [7] = species: Homo sapiens; assay: Selectivity ratio of EC50 for human GluA2 AMPAR flop isomer to EC50 for GluN1/GluN2A NMDAR (unknown origin) expressed in Dox-inducible cells; type: cell-based
# [8] = target: Glutamate NMDA receptor; GRIN1/GRIN2B (Homo sapiens) (UniProt Q05586+Q13224); assay: Positive allosteric modulation of GluN1/GluN2B NMDAR (unknown origin) expressed in Dox-inducible cells at 125 uM measured every 5 mins by BD calcium indicator dye based-fluorescence analysis in presence of glutamate/glycine; type: cell-based
# Outline: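 Doxycycline-induced (2 µg/mL, overnight, 500 µM ketamine) GluN2B-containing NMDAR cells, loaded with calcium dye for 50 min; compound added at 2x in 2x EC30 Glu, with saturating Gly; fluorescence recorded over 5 min. Max potentiation at 125 µM reported where no EC50 obtained; 30% denotes baseline (EC30 Glu).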
# human MDR1 (P-gp) = assay: Efflux ratio of permeability from basolateral to apical over apical to basolateral side in MDCK cells expressing human MDR1; type: ADME, cell-based, Canis lupus familiaris; details: dog
# [9] = Lipophilicity, logD of the compound at pH 7.4; type: physicochemical; details: buffer
# Homo sapiens [10] = species: Homo sapiens; assay: Selectivity ratio of EC50 for human GluA2 AMPAR flip isomer to EC50 for GluN1/GluN2A NMDAR (unknown origin) expressed in Dox-inducible cells; type: cell-based
# [11] = target: Ionotropic glutamate receptor NMDA 1/2C (Homo sapiens, UniProt Q05586+Q14957); assay: Positive allosteric modulation of GluN1/GluN2C NMDAR (unknown origin) expressed in Dox-inducible cells by BD calcium indicator dye based-fluorescence analysis in presence of glutamate/glycine
# Chain of Ionotropic glutamate receptor NMDA 1/2C (Q14957 whole entry, other chains not shown): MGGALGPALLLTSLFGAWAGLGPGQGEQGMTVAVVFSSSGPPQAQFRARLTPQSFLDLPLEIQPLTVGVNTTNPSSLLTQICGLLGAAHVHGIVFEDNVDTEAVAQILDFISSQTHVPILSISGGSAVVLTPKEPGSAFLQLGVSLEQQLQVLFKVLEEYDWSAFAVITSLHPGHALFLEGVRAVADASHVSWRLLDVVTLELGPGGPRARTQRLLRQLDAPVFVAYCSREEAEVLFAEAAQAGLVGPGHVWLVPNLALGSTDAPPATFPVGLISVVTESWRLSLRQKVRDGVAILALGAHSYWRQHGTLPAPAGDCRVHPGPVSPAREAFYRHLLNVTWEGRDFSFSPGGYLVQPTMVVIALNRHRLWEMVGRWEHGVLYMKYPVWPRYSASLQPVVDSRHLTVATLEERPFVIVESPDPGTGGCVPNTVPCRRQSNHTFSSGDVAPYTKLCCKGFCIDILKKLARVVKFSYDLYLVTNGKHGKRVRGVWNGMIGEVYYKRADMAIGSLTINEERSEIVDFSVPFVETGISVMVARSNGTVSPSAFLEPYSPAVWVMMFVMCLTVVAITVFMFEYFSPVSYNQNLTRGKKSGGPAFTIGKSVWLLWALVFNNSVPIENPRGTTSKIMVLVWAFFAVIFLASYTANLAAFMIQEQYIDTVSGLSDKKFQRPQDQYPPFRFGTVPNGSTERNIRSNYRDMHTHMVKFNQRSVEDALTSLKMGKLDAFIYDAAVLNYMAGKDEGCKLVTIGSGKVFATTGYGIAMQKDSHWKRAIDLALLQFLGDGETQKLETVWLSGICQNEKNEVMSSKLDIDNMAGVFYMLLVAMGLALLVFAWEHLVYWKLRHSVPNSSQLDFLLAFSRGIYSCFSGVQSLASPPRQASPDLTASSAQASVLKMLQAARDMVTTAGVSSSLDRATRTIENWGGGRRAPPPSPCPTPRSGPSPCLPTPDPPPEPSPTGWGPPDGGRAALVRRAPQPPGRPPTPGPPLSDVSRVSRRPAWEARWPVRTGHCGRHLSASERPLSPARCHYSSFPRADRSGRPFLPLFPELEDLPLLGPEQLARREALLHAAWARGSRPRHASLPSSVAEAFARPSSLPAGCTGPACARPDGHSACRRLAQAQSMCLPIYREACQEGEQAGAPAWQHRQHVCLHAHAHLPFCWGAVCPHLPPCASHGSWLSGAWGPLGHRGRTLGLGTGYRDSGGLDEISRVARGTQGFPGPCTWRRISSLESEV
# [12] = target: Ionotropic glutamate receptor NMDA 1/2D (Homo sapiens, UniProt O15399+Q05586); assay: Positive allosteric modulation of GluN1/GluN2D NMDAR (unknown origin) expressed in Dox-inducible cells by BD calcium indicator dye based-fluorescence analysis in presence of glutamate/glycine
# Chain of Ionotropic glutamate receptor NMDA 1/2D (O15399 whole entry, other chains not shown): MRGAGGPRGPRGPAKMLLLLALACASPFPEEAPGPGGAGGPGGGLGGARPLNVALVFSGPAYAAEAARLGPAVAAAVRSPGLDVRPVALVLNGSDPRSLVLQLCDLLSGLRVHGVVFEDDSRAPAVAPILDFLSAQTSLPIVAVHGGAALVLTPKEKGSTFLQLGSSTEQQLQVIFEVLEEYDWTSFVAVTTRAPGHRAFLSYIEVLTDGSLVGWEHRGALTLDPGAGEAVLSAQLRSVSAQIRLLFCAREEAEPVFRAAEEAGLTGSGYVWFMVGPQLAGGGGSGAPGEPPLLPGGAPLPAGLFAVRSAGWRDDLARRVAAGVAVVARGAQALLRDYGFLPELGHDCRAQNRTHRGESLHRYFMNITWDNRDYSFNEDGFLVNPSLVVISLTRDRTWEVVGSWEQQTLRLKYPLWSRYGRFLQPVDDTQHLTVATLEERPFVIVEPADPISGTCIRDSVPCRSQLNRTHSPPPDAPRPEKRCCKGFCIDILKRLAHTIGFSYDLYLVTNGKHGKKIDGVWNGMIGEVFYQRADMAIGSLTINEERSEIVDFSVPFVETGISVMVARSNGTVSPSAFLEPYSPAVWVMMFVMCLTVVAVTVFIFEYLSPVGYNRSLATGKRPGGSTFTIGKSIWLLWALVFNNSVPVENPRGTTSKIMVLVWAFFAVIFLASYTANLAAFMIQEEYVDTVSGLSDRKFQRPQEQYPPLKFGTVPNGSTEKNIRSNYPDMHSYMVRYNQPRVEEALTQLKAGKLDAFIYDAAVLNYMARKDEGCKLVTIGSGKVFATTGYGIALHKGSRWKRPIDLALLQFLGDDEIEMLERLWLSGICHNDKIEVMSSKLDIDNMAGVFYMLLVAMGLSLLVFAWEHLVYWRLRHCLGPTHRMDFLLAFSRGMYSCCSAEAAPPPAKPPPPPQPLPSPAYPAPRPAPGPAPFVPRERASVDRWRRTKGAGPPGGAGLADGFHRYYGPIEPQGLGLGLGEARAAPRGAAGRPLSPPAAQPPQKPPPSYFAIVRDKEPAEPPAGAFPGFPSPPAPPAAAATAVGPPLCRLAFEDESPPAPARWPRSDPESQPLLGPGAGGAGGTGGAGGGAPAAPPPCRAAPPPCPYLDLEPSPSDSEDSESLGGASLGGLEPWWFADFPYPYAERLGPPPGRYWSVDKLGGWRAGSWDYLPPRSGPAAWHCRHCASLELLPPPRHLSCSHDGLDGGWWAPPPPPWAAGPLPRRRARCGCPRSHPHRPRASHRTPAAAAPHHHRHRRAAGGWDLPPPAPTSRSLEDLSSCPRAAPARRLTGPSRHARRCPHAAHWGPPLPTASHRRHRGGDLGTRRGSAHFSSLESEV
# [13] = Plasma protein binding in mouse; type: ADME, cell-free; details: read-out: PPB (converted)
# [14] = Protein binding in mouse brain; type: ADME, tissue-based; details: read-out: PB (converted)
# [15] = Blood clearance in mouse at 0.3 mg/kg, iv; type: ADME, organism-based
# [16] = Half life in mouse at 0.3 mg/kg, iv; type: ADME, organism-based; details: in vivo
# [17] = Oral bioavailability in mouse at 10 mg/kg; type: ADME, organism-based; details: in vivo
# Plasma = assay: Fraction unbound in mouse plasma at 10 mg/kg, po measured at 1 hr; type: ADME, organism-based; details: in vivo
# [18] = target: T1, Glutamate NMDA receptor; GRIN1/GRIN2A; assay: Positive allosteric modulation of GluN1/GluN2A NMDAR (unknown origin) expressed in CHO cells assessed as slowing of deactivation kinetics at 10 uM by whole-cell voltage clamp electrophysiological analysis; type: cell-based
# [19] = target: T1, Glutamate NMDA receptor; GRIN1/GRIN2A; assay: Positive allosteric modulation of GluN1/GluN2A NMDAR (unknown origin) expressed in CHO cells assessed as slowing of deactivation kinetics at 100 uM by whole-cell voltage clamp electrophysiological analysis; type: cell-based
# Outline: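 Automated patch clamp of CHO cells expressing GluN1/GluN2A; sealed in high Mg2+ buffer, recorded whole-cell in zero Mg2+. Preincubation with PAM at 100 µM (or DMSO) plus 100 µM glycine for several minutes, then rapid switch to 100 µM glutamate and back. Tau from monoexponential fit of current decay; fold deactivation = PAM tau / vehicle tau.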
Compound,pEC50 [1],pEC50 (Glutamate receptor 2 [2]),%max [3],%max (Glutamate receptor 2 [4]),pEC50 (Glutamate receptor 2 [5]),%max (Glutamate receptor 2 [6]),%max [8],efflux ratio (human MDR1 (P-gp)),other results
C=C(C)c1c(C)sc2nc(CN(CC)c3ccc(F)cc3)cc(=O)n12,7.22,4.37,143%,75%,4.89,22%,–,–,Ratio EC50 (Homo sapiens [7]): > 100
CCN(Cc1cc(=O)n2nc(C)sc2n1)c1ccc(F)cc1,6.05,5.48,150%,92%,6.08,99%,48%,1.4,logD [9]: 2.9
CCNC(=O)c1c(C)sc2nc(Cn3nc(C(F)(F)F)cc3Cl)cc(=O)n12,6.36,4.43,120%,8%,4.14,16%,–,11,Ratio EC50 (Homo sapiens [10]): 100
N#C[C@@H]1C[C@H]1c1c(C(F)(F)F)sc2nc(Cn3nc(C(F)(F)F)cc3Cl)cc(=O)n12,7.68,5.04,–,84%,5.26,88%,–,1.1,pEC50 [11]: 5.13; pEC50 [12]: 5.21; fraction unbound [13]: 0.06; fraction unbound [14]: 0.014; clearance [15]: 26 mL/min/kg; half-life [16]: 240 min; bioavailability [17]: 24%; Cp(f) (Plasma): 0.017 µM
CCNC(=O)c1c(C)sc2nc(CN(CC)c3ccc(F)cc3)cc(=O)n12,7.03,–,184%,10%,–,28%,–,5.1,Activity [18]: Active
CCNC(=O)c1c(C)sc2nc(COc3ccc(F)cc3)cc(=O)n12,5.07,–,77%,11%,–,15%,–,2,Activity [19]: inactive
CCCCc1nn2c(=O)cc(CN(CC)c3ccccc3)nc2s1,5.03,4.45,91%,51%,4.63,71%,40%,–,–
CCN(Cc1cc(=O)n2nc(C)sc2n1)c1ccccc1,5.72,5.12,150%,84%,5.70,95%,35%,–,–
CCN(Cc1cc(=O)n2c(C(C)=O)c(C)sc2n1)c1ccc(F)cc1,7.06,–,173%,13%,5.03,55%,–,1.1,Ratio EC50 (Homo sapiens [7]): 100

# Source: ChEMBL document CHEMBL3797125, “Discovery of GluN2A-Selective NMDA Receptor Positive Allosteric Modulators (PAMs): Tuning Deactivation Kinetics via Structure-Based Design” (J Med Chem, 2016)
